Assay results reported in ChEMBL document CHEMBL1821706, “Unprecedented citrinin trimer tricitinol B functions as a novel topoisomerase IIα inhibitor” (J Med Chem, 2011).
Activity calls are given as the source filed them. The calls are words filed in the database; no cut-off is given here.

Experiments:
[1] = test system: HMEC; test: Selectivity ratio of IC50 for human HMEC cells to IC50 for HL60 cells
[2] = test system: HMEC; test: Selectivity ratio of IC50 for human HMEC cells to IC50 for Bel7402 cells
[3] = test system: HMEC; test: Selectivity ratio of IC50 for human HMEC cells to IC50 for SKOV3 cells
[4] = test system: HL-60; test: Induction of DNA damage in human HL60 cells assessed as increased histone H2AX expression after 1 hr by agarose gel electrophoresis; format: functional, cell-based
[5] = target: DNA topoisomerase 2-alpha (Homo sapiens) (UniProt P11388); test: Inhibition of human topoisomerase 2alpha-mediated poststrand-passage DNA religation after 6 mins by agarose gel electrophoresis
How it was run: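 Topo II (6 units) with 0.25 μg supercoiled pBR322 in cleavage buffer with 1 mM APPNHP and 5 mM MgCl2. Cleavage/religation equilibrium set at 37 °C for 6 min. Compound added just before religation, which was started by a rapid shift from 37 to 55 °C for 5 min. SDS stop, then 1% agarose electrophoresis.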

[6] = test system: HMEC; test: Selectivity ratio of IC50 for human HMEC cells to IC50 for A549 cells
[7] = test system: HL-60; test: Induction of apoptosis in human HL60 cells assessed as DNA ladder formation at 10 uM after 1.5 to 24 hrs using Annexin-V/PI double-staining by flow cytometric analysis; format: functional, cell-based
How it was run: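 HL60 cells were treated with 2.5, 5.0, 7.5 or 10.0 μM for 24 h for DNA ladder analysis, representative of three experiments. Apoptotic fractions were measured after 2.5–10 μM for 24 h, or 10 μM over a time course, by Annexin/PI staining and flow cytometry (early plus late apoptotic cells), as mean ± SD of three experiments.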

[8] = test system: KB; test: Cytotoxicity against vincristine-resistant human KB cells over expressing P-glycoprotein after 72 hrs by SRB assay; format: functional, cell-based
How it was run: (§1)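 Adherent human tumour lines were seeded and exposed in triplicate to graded compound concentrations at 37 °C for 72 h. Growth was read by sulforhodamine B staining. IC50 (50% growth inhibition) was obtained by the Logit method from at least three independent experiments and reported as mean ± SD.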

[9] = test system: HMEC; test: Selectivity ratio of IC50 for human HMEC cells to IC50 for 786-O cells
[10] = test system: HMEC; test: Selectivity ratio of IC50 for human HMEC cells to IC50 for BxPC3 cells
[11] = test system: HL-60; test: Induction of apoptosis in human HL60 cells assessed as Bid cleavage at 2.5 to 10 uM after 24 hrs by Western blotting; format: functional, cell-based
How it was run: (§2)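 Cells (2×10^5/mL) were exposed to 2.5–10 μM for 24 h, then whole-cell lysates were made. Pro-/cleaved caspase-3, caspase-8, pro-/cleaved caspase-9, PARP (116 kDa full length, 85 kDa fragment) and Bid were probed by Western blot with ECL detection.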

[12] = test system: MDA-MB-468; test: Selectivity ratio of IC50 for human HMEC cells to IC50 for MDA-MB-468 cells
[13] = test system: HL-60; test: Induction of apoptosis in human HL60 cells assessed as PARP cleavage at 10 uM after 24 hrs by Western blotting preincubated for 2 hrs with 20 uM pancaspase inhibitor Z-VAD-FMK; format: functional, cell-based
How it was run: (§3)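 HL60 cells were pretreated with 20 μM Z-IETD-FMK, Z-LEHD-FMK or Z-VAD-FMK, then cultured with 10 μM compound for 24 h. Cleaved PARP and caspases were probed by Western blot. Three independent experiments were run.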

[14] = test system: HMEC; test: Selectivity ratio of IC50 for human HMEC cells to IC50 for A431 cells
[15] = test system: HL-60; test: Induction of apoptosis in human HL60 cells assessed as caspase 8 cleavage at 10 uM after 24 hrs by Western blotting preincubated for 2 hrs with 20 uM caspase 8 inhibitor Z-IETD-FMK; format: functional, cell-based; how it was run: as §3
[16] = test system: MCF7; test: Drug resistance index, ratio of IC50 for adriyamycin-resistant human MCF7 cells to IC50 for human MCF7 cells; format: functional
[17] = test system: HCT-116; test: Induction of apoptosis in human HCT116 cells assessed as increase in cleaved caspase 3 levels after 24 hrs by Western blotting; format: functional, cell-based; how it was run: as §2
[18] = test system: HL-60; test: Induction of apoptosis in human HL60 cells assessed as activation of caspase 9 at 10 uM after 24 hrs by Western blotting preincubated for 2 hrs with 20 uM caspase 9 inhibitor Z-LEHD-FMK; format: functional, cell-based; how it was run: as §3
[19] = test system: HL-60; test: Induction of apoptosis in human HL60 cells assessed as increase in cleaved caspase 3 levels after 24 hrs by Western blotting; format: functional, cell-based; how it was run: as §2
[20] = test system: HMEC; test: Selectivity ratio of IC50 for human HMEC cells to IC50 for HCT116 cells
[21] = test system: HL-60; test: Induction of apoptosis in human HL60 cells assessed as increase in cleaved PARP levels after 24 hrs by Western blotting; format: functional, cell-based; how it was run: as §2
[22] = test system: HL-60; test: Induction of apoptosis in human HL60 cells assessed as decrease in procaspase 3 expression after 24 hrs by Western blotting; format: functional, cell-based; how it was run: as §2
[23] = target: DNA topoisomerase 2-alpha (Homo sapiens) (UniProt P11388); test: Inhibition of human topoisomerase 2alpha-mediated decatenation of kDNA after 30 mins by agarose gel electrophoresis in presence of ATP
How it was run: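 Decatenation of 0.25 μg kDNA by 0.75 unit topo IIα at 37 °C for 30 min. Stopped with SDS. Run on 1% agarose in TAE at 4 V/cm for 2 h and stained with ethidium bromide.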

[24] = test system: HCT-116; test: Induction of apoptosis in human HCT116 cells assessed as accumulation at G2/M phase at 5 uM after 24 hrs using PI staining based flow cytometric analysis (reference value: 24.23%)
[25] = test system: HCT-116; test: Induction of apoptosis in human HCT116 cells assessed as accumulation at G0/G1 phase at 5 uM after 24 hrs using PI staining based flow cytometric analysis (reference value: 48.77%)
[26] = test system: HCT-116; test: Induction of apoptosis in human HCT116 cells assessed as Bid cleavage at 2.5 to 10 uM after 24 hrs by Western blotting; format: functional, cell-based; how it was run: as §2
[27] = test system: MCF7; test: Cytotoxicity against human MCF7 cells after 72 hrs by SRB assay; format: functional, cell-based; conditions: MCF7, 72 h; how it was run: as §1
[28] = test system: HL-60; test: Induction of apoptosis in human HL60 cells assessed as activation of caspase 9 at 2.5 to 10 uM after 24 hrs by Western blotting; format: functional, cell-based; how it was run: as §2
[29] = test system: HCT-116; test: Cytotoxicity against human HCT116 cells after 72 hrs by SRB assay; format: functional, cell-based; conditions: HCT-116, 72 h; how it was run: as §1
[30] = test system: HeLa; test: Selectivity ratio of IC50 for human HMEC cells to IC50 for HeLa cells
[31] = test system: KB; test: Drug resistance index, ratio of IC50 for vincristine-resistant human KB cells to IC50 for human KB cells; format: functional
[32] = test system: KB; test: Cytotoxicity against human KB cells after 72 hrs by SRB assay; format: functional, cell-based; how it was run: as §1
[33] = target: DNA topoisomerase 2-alpha (Homo sapiens) (UniProt P11388); test: Inhibition of human topoisomerase 2alpha-mediated unwinding of linearized pBR322 assessed as DNA intercalation at 2 to 50 uM
How it was run: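 Unwinding (intercalation) test: EcoRI-linearized pBR322 (0.1 μg) incubated with compound and 2 units T4 DNA ligase in ligase buffer at 22 °C for 30 min. Stopped at 60 °C for 10 min, compound removed by phenol extraction, ligation products resolved on agarose gel.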

Sequence of DNA topoisomerase 2-alpha (Homo sapiens) (P11388 whole entry): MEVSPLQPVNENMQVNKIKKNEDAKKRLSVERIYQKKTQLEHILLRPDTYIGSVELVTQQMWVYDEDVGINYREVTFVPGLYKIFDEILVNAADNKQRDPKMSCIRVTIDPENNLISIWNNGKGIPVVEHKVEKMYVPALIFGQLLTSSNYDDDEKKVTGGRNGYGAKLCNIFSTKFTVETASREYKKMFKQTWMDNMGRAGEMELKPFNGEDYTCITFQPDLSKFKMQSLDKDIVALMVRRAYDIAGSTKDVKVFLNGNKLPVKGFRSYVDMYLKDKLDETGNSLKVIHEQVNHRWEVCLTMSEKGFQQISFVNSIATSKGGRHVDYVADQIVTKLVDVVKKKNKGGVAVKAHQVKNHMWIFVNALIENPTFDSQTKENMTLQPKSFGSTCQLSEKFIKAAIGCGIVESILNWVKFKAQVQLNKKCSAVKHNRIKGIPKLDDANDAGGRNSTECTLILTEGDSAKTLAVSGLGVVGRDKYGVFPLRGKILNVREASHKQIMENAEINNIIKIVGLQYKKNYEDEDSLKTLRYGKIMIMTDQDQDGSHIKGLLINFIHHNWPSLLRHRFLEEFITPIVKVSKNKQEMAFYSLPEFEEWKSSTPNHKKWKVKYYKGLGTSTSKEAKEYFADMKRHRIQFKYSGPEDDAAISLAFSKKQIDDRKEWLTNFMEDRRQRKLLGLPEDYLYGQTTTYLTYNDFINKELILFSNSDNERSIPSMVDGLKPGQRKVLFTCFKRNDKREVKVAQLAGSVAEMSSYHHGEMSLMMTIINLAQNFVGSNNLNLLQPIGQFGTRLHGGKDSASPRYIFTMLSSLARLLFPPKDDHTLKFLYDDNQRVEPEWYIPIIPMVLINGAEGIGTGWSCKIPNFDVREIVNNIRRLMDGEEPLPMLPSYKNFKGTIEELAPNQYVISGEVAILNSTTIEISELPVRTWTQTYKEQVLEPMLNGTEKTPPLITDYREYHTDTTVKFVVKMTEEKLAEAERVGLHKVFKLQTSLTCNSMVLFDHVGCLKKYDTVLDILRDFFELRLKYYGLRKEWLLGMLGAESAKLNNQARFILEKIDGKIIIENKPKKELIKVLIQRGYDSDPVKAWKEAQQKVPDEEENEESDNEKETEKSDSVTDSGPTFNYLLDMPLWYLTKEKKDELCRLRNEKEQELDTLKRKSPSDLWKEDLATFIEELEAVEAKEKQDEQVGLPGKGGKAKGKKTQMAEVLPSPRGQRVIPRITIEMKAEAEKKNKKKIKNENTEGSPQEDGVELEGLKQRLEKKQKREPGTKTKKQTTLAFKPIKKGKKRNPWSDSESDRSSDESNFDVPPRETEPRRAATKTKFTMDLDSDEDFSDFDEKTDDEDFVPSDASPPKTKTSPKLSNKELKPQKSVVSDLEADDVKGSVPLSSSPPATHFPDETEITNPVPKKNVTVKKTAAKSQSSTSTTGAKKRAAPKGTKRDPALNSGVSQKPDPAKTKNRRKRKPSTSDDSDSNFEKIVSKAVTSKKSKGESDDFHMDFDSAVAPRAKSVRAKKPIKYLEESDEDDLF

- inhibition [5]: Dose-dependent effect
- inhibition [23]: Dose-dependent effect
- inhibition [33]: Active
Compound: COC1O[C@H](C)[C@@H](C)c2c(C)c3c(c(O)c21)[C@@H]1O[C@H](C)[C@@H](C)c2c(C)c(O)c([C@H]4O[C@H](C)[C@@H](C)c5c(C)c(O)cc(O)c54)c(c21)O3 (stereo partly drawn) [TRICITRINOL B]
- Ratio IC50 [1]: 2
- Ratio IC50 [2]: 2
- Ratio IC50 [3]: 2
- Activity [4]: Dose-dependent effect
- Ratio IC50 [6]: 2
- Activity [7]: Active
- IC50 [8]: 4.6 µM
- Ratio IC50 [9]: 2
- Ratio IC50 [10]: 2
- Activity [11]: Active
- Ratio IC50 [12]: 2
- Activity [13]: inactive
- Ratio IC50 [14]: 2
- Activity [15]: inactive
- Ratio IC50 [16]: 1.28
- Activity [17]: Dose-dependent effect
- Activity [18]: Active
- Activity [19]: Dose-dependent effect
- Ratio IC50 [20]: 2
- Activity [21]: Dose-dependent effect
- Activity [22]: Dose-dependent effect
- Activity [24]: 42.06%
- Activity [25]: 37.52%
- Activity [26]: Active
- IC50 [27]: 5.76 µM
- Activity [28]: Active
- IC50 [29]: 4.82 µM
- Ratio IC50 [30]: 2
- Ratio IC50 [31]: 0.94
- IC50 [32]: 3.87 µM
